Measured values from ChEMBL document CHEMBL3526053, “Species-dependent uptake of glycylsarcosine but not oseltamivir in Pichia pastoris expressing the rat, mouse, and human intestinal peptide transporter PEPT1” (Drug Metab Dispos, 2012).

Experiments:
Assay type in all cases: ADME
Details in all cases: 0.5 min
[1] = target: T1, Solute carrier family 15 member 1 (Homo sapiens, UniProt P46059); test: Drug uptake in Pichia pastoris GS115 expressing human recombinant PEPT1 at 5 uM after 30s by dual-channel liquid scintillation counting analysis in presence of glycine relative to control
T1 sequence (P46059 whole entry): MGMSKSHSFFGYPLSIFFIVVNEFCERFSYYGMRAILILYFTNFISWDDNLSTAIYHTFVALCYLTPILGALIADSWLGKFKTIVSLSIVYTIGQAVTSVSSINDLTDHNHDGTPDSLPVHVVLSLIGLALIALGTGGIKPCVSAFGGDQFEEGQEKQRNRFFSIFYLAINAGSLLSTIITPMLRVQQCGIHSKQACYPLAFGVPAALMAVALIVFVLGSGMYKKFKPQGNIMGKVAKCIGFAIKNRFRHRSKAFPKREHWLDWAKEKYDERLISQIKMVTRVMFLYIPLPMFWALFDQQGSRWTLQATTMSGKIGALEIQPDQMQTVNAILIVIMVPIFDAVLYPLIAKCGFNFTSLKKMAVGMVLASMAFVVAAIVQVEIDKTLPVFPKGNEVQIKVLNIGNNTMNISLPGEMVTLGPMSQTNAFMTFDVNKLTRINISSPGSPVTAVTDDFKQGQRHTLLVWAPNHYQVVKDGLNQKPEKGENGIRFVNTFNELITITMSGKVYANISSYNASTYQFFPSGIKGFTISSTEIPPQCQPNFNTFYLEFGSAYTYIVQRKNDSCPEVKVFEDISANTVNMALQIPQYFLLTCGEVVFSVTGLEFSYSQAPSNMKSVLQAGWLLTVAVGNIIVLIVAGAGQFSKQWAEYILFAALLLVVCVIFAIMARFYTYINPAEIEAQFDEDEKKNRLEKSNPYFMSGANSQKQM
Procedure, shortened: (§1)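 [3H]GlySar 5.0 µM final, 30-s uptake at 24°C in 100 mM potassium phosphate pH 6.5, with or without a potential inhibitor at 10 mM. Cells are methanol-induced transformants. Values are vector-subtracted and expressed as percent of buffer control. Mean ± SE (n=3). ANOVA with Dunnett's test.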

[2] = target: T2, Solute carrier family 15 member 1 (Mus musculus, UniProt Q9JIP7); test: Drug uptake in Pichia pastoris GS115 expressing mouse recombinant PEPT1 at 5 uM after 30s by dual-channel liquid scintillation counting analysis in presence of cephradine relative to control; procedure, shortened: as §1
T2 sequence (Q9JIP7 whole entry): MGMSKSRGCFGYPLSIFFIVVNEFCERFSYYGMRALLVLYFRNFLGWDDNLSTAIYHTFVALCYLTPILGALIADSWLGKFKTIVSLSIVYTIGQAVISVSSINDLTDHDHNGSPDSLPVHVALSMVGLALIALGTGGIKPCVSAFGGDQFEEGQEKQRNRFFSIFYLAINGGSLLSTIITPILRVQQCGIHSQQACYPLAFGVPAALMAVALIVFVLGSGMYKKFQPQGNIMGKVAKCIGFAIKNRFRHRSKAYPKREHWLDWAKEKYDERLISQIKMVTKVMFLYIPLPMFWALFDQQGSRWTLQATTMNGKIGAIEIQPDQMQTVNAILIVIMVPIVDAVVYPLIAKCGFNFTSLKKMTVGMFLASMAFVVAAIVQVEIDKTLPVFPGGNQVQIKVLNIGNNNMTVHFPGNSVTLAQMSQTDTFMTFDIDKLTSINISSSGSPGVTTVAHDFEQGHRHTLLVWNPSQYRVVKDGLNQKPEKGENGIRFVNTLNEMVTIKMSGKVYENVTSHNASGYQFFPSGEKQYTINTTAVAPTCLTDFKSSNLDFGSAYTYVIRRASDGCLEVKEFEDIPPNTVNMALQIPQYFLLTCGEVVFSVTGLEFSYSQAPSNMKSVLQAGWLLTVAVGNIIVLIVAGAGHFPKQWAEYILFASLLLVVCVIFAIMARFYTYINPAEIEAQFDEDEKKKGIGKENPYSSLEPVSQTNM

[3] = target: T3, Solute carrier family 15 member 1 (Rattus norvegicus, UniProt P51574); test: Drug uptake in Pichia pastoris GS115 expressing rat recombinant PEPT1 at 5 uM after 30s by dual-channel liquid scintillation counting analysis in presence of cephradine relative to control
T3 sequence (P51574 whole entry): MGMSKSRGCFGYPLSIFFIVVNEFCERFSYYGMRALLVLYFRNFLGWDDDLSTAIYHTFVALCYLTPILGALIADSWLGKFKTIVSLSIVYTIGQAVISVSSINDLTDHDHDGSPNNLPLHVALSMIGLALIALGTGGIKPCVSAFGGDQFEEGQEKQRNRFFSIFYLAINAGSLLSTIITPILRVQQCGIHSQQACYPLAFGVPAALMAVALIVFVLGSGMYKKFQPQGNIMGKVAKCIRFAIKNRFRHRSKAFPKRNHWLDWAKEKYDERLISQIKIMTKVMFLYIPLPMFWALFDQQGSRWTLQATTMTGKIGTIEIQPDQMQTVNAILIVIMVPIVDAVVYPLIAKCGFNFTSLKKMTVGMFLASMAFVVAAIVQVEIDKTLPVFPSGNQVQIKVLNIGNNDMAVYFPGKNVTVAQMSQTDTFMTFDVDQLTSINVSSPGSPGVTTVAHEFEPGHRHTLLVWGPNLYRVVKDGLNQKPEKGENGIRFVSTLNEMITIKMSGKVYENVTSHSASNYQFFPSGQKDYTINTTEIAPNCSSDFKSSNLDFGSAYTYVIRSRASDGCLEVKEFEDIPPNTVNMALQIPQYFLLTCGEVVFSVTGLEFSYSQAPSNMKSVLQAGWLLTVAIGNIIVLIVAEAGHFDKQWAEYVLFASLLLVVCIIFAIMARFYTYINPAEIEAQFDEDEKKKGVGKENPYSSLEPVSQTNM
Procedure, shortened: (§2)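 Rat PEPT1 (pPIC3.5K-rPept1) in GS115 His+Mut+ transformant, methanol-induced 20-24 hr in BMMY at 30°C, washed into 100 mM potassium phosphate pH 6.5. [3H]GlySar final 5.0 µM with inhibitor at 10 mM, 30 sec at 24°C. Counts taken by liquid scintillation after 24 hr standing. Values are vector-subtracted and given as % of buffer control. Mean ± SE, n=3.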

[4] = target: T2, Solute carrier family 15 member 1; test: Drug uptake in Pichia pastoris GS115 expressing mouse recombinant PEPT1 at 5 uM after 30s by dual-channel liquid scintillation counting analysis in presence of acyclovir relative to control; procedure, shortened: as §1
[5] = target: T1, Solute carrier family 15 member 1; test: Drug uptake in Pichia pastoris GS115 expressing human recombinant PEPT1 at 5 uM after 30s by dual-channel liquid scintillation counting analysis in presence of cefazolin relative to control; procedure, shortened: as §1
[6] = target: T2, Solute carrier family 15 member 1; test: Drug uptake in Pichia pastoris GS115 expressing mouse recombinant PEPT1 at 5 uM after 30s by dual-channel liquid scintillation counting analysis in presence of L-histidine relative to control; procedure, shortened: as §1
[7] = target: T3, Solute carrier family 15 member 1; test: Drug uptake in Pichia pastoris GS115 expressing rat recombinant PEPT1 at 5 uM after 30s by dual-channel liquid scintillation counting analysis in presence of valacyclovir relative to control; procedure, shortened: as §2
[8] = target: T3, Solute carrier family 15 member 1; test: Drug uptake in Pichia pastoris GS115 expressing rat recombinant PEPT1 at 5 uM after 30s by dual-channel liquid scintillation counting analysis in presence of cephapirin relative to control; procedure, shortened: as §2

`[3H]C(C(=O)O)N(C)C(=O)CN` (stereo not drawn) showed a Drug uptake [1] of 130%, a Drug uptake [2] of 9.8% and a Drug uptake [3] of 23.4%. For the same compound, the Drug uptake [4] was 99.8%, the Drug uptake [5] was 81.1% and the Drug uptake [6] was 103%. For the same compound, the Drug uptake [7] was 5.5% and the Drug uptake [8] was 122%.
